This passage reports IC50 results from ChEMBL document CHEMBL3867438, “Cytotoxic Tirucallane and Apotirucallane Triterpenoids from the Stems of Picrasma quassioides” (J Nat Prod, 2016).

Broadly, the pIC50 is the IC50 on a negative log10 scale, so that one unit is a factor of ten.

What all share (format): functional, cell-based
Test [1] in a line: Cytotoxicity against human MKN28 cells assessed as inhibition of cell proliferation after 48 hrs by MTT assay. Conditions: MKN-28, 48 h. The method in brief:
(§1)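 Cells grown in DMEM with 10% FBS, 100 U/mL penicillin, 100 μg/mL streptomycin, 37 °C, 5% CO2. Seeded 5 × 10^3 cells/well, 12 h, then exposed to compounds for 48 h. MTT (5 mg/mL stock) added for 4 h at 37 °C, formazan dissolved in DMSO, absorbance read at 570 nm. IC50 relative to untreated control. Triplicate, repeated twice; cis-platinum as positive control.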
For orientation: Formazan colour is commonly taken as a measure of viable cells.

Test [2] is described as follows: Cytotoxicity against human A549 cells assessed as inhibition of cell proliferation after 48 hrs by MTT assay. Conditions: A549, 48 h. An outline of the steps:
as §1

Test [3] can be described thus: Cytotoxicity against human MCF7 cells assessed as inhibition of cell proliferation after 48 hrs by MTT assay. The following applies: MCF7, 48 h. The method in brief:
as §1

pIC50: −log10 of the molar value.

Take `CCO[C@@H]1O[C@@H]([C@H](O)C(C)(C)O)C[C@H]1[C@@H]1CC[C@]2(C)C3=CC[C@H]4C(C)(C)C(=O)CC[C@]4(C)[C@H]3CC[C@@]12C`: the pIC50 in test [1], in test [2] and in test [3] was under 5.00 in each case.

In the case of `CC1(C)OC[C@H]([C@@H]2CC[C@]3(C)C4=CC[C@H]5C(C)(C)[C@H](O)CC[C@]5(C)[C@H]4CC[C@@]23C)C[C@@H](O)[C@@H]1O`, the pIC50 in test [1], in test [2] and in test [3] was under 5.00 each time.

For `CCO[C@H]1O[C@@H]([C@H](O)C(C)(C)O)C[C@H]1[C@@H]1CC[C@]2(C)C3=CC=C4C(C)(C)C(=O)CC[C@]4(C)C3=CC[C@@]12C`, the pIC50 in test [1], in test [2] and in test [3] was under 5.00 each time.

Turning to `C[C@@H](C[C@@H](O)[C@H](O)C(C)(C)O)[C@@H]1CC[C@]2(C)C3=CC(=O)[C@H]4C(C)(C)[C@@H](O)CC[C@]4(C)[C@H]3CC[C@@]12C`, the pIC50 in test [1], in test [2] and in test [3] was under 5.00 in each case.

Take `CCO[C@H]1O[C@H](C(C)(C)O)[C@@H](O)C[C@H]1[C@@H]1CC[C@]2(C)C3=CC[C@H]4C(C)(C)C(=O)CC[C@]4(C)[C@H]3CC[C@@]12C`: the pIC50 in test [1], in test [2] and in test [3] was under 5.00 throughout.

In the case of `CC(C)(O)[C@@H]1[C@@H](O)[C@H]([C@@H]2CC=C3[C@]4(C)[C@H](O)C[C@H]5C(C)(C)[C@H](O)CC[C@]5(C)[C@H]4CC[C@]32C)C[C@H]1O`, the pIC50 in test [1], in test [2] and in test [3] was under 5.00 throughout.

`C[C@@H](CC[C@H](O)C(C)(C)O)[C@@H]1CC[C@]2(C)C3=CC[C@H]4C(C)(C)C(=O)CC[C@]4(C)[C@H]3CC[C@@]12C`: the pIC50 in test [1] was 5.04; in test [2], under 5.00; in test [3], under 5.00.

For the molecule `CCCCCC(=O)O[C@@H]1C[C@]2(C)C(=CC[C@H]2[C@]2(O)C[C@@H]([C@@H](O)C(C)(C)O)O[C@H]2OC)[C@]2(C)[C@H](O)C[C@H]3C(C)(C)C(=O)C=C[C@]3(C)[C@@H]12`, the pIC50 in test [1], in test [2] and in test [3] was under 5.00 in each case.

For the molecule `CC(C)=CCC[C@H](C(=O)O)[C@@H]1CC[C@]2(C)C3=CC[C@@H]4[C@](C)(CC[C@H](O)[C@]4(C)CO)[C@H]3CC[C@@]12C`, the pIC50 in test [1] is 5.04; in test [2], under 5.00; in test [3], under 5.00.

In the case of `CO[C@H]1O[C@H](C=C(C)C)C[C@H]1[C@@H]1CC[C@]2(C)C3=CC[C@H]4C(C)(C)[C@@H](O)CC[C@]4(C)[C@H]3CC[C@@]12C`, the pIC50 in test [1] was 5.06; in test [2], under 5.00; in test [3], under 5.00.

With `CCO[C@H]1O[C@H](C(C)(C)O)[C@@H](O)C[C@H]1[C@@H]1CC[C@]2(C)C3=CC(=O)[C@H]4C(C)(C)C(=O)CC[C@]4(C)[C@H]3CC[C@@]12C`, the pIC50 is 5.09 in test [1], under 5.00 in test [2] and under 5.00 in test [3].

Consider `CCO[C@@H]1O[C@@H](C=C(C)C)C[C@H]1[C@@H]1CC[C@]2(C)C3=CC[C@H]4C(C)(C)[C@@H](O)CC[C@]4(C)[C@H]3CC[C@@]12C`, for which the pIC50 in test [1] is 5.10; in test [2] it was 5.08; in test [3], under 5.00.

With `CC(C)(O)[C@H]1OC[C@H]([C@H]2CC[C@]3(C)C4=CC[C@H]5C(C)(C)C(=O)CC[C@]5(C)[C@H]4CC[C@@]23C)C[C@H]1O`, the results for the pIC50 in test [1], in test [2] and in test [3] were 5.17, 5.15 and 5.00, respectively.

For `CCO[C@@H]1O[C@H]([C@@H](O)C(C)(C)O)C[C@H]1[C@@H]1CC[C@]2(C)C3=CC[C@H]4C(C)(C)[C@@H](O)CC[C@]4(C)C3=CC[C@@]12C`, the pIC50 in test [1] was 5.04; in test [2] it was under 5.00; in test [3], under 5.00.

On to `C[C@@H](C[C@@H](O)[C@@H](O)C(C)(C)O)[C@@H]1CC[C@]2(C)C3=CC[C@H]4C(C)(C)C(=O)CC[C@]4(C)[C@H]3CC[C@@]12C`, for which the pIC50 in test [1] is 5.16; in test [2] it was 5.10; in test [3] it was 5.07.

Take `COC(=O)[C@@H](CCC=C(C)C)[C@@H]1CC[C@]2(C)C3=CC[C@@H]4[C@](C)(CCC(=O)[C@]4(C)CO)[C@H]3CC[C@@]12C`: the pIC50 in test [1] is 5.08; in test [2] it was under 5.00; in test [3], under 5.00.

As to `C[C@@H](C[C@@H](O)[C@H](O)C(C)(C)O)[C@@H]1CC=C2[C@]3(C)[C@H](O)[C@@H](O)[C@H]4C(C)(C)C(=O)CC[C@]4(C)[C@H]3CC[C@]21C`, the pIC50 in test [1], in test [2] and in test [3] was under 5.00 each time.

In the case of `CO[C@@H]1O[C@H](C=C(C)C)C[C@H]1[C@@H]1CC[C@]2(C)C3=CC[C@H]4C(C)(C)[C@@H](O)CC[C@]4(C)[C@H]3CC[C@@]12C`, the pIC50 in test [1] was 5.01; in test [2], under 5.00; in test [3], under 5.00.

Consider `CCO[C@H]1O[C@H](C=C(C)C)C[C@H]1[C@@H]1CC[C@]2(C)C3=CC[C@H]4C(C)(C)[C@@H](O)CC[C@]4(C)[C@H]3CC[C@@]12C`, for which the pIC50 in test [1], in test [2] and in test [3] was under 5.00 each time.

Take `CC(C)(O)[C@H]1OC[C@H]([C@@H]2CC[C@]3(C)C4=CC[C@H]5C(C)(C)C(=O)CC[C@]5(C)[C@H]4CC[C@@]23C)C[C@H]1O`: the pIC50 in test [1], in test [2] and in test [3] was under 5.00 in each case.

Consider `CCO[C@H]1O[C@@H]([C@H](O)C(C)(C)O)C[C@H]1[C@@H]1CC[C@]2(C)C3=CC[C@H]4C(C)(C)C(=O)CC[C@]4(C)[C@H]3CC[C@@]12C`, for which the pIC50 in test [1], in test [2] and in test [3] was under 5.00 throughout.

Take `C[C@@H](C[C@@H](O)[C@H](O)C(C)(C)O)[C@@H]1CC[C@]2(C)C3=C(C(=O)C[C@@]12C)[C@@]1(C)CCC(=O)C(C)(C)[C@@H]1CC3=O`: the pIC50 in test [1], in test [2] and in test [3] was under 5.00 each time.

Take `C[C@@H](C[C@@H](O)[C@H](O)C(C)(C)O)[C@@H]1CC=C2[C@]3(C)[C@H](O)C[C@H]4C(C)(C)C(=O)CC[C@]4(C)[C@H]3CC[C@]21C`: the pIC50 in test [1], in test [2] and in test [3] was under 5.00 in each case.

Consider `CO[C@@H]1O[C@H](C=C(C)C)C[C@H]1[C@@H]1CC[C@]2(C)C3=CC[C@H]4C(C)(C)[C@H](O)CC[C@]4(C)[C@H]3CC[C@@]12C`, for which the pIC50 in test [1], in test [2] and in test [3] was under 5.00 throughout.

On to `CCOC(=O)CC[C@]1(C)[C@H]2CC[C@@]3(C)[C@H]([C@@H](C)CC/C=C(\C)CO)CC[C@]3(C)C2=CC[C@H]1C(C)(C)O`, for which the pIC50 in test [1], in test [2] and in test [3] was under 5.00 throughout.

As for `COC1OC(C=C(C)C)C[C@H]1[C@@H]1CC[C@]2(C)C3=CC[C@H]4C(C)(C)[C@H](O)CC[C@]4(C)[C@H]3CC[C@@]12C` (some centres undefined), the pIC50 in test [1], in test [2] and in test [3] was under 5.00 in each case.

As for `CO[C@H]1O[C@@H](C=C(C)C)C[C@H]1[C@@H]1CC[C@]2(C)C3=CC[C@H]4C(C)(C)[C@@H](O)CC[C@]4(C)[C@H]3CC[C@@]12C`, the pIC50 in test [1], in test [2] and in test [3] was under 5.00 each time.

Consider `CCO[C@H]1O[C@@H]([C@H](O)C(C)(C)O)C[C@H]1[C@@H]1CC[C@]2(C)C3=CC[C@H]4C(C)(C)C(=O)CC[C@]4(C)C3=CC[C@@]12C`, for which the pIC50 in test [1] was 5.08; in test [2], under 5.00; in test [3], under 5.00.
